Test results as given in ChEMBL document CHEMBL3102848, “Carbamazepine derivatives with P2X4 receptor-blocking activity” (Bioorg Med Chem, 2014).

Tests used:
P2X purinoceptor 7 = molecular target: T1, P2X purinoceptor 7 (Homo sapiens, UniProt Q99572); assay: Antagonist activity at human P2X7 receptor expressed in human 1321N1 cells assessed as inhibition of ATP-induced cytosolic calcium influx preincubated for 30 mins followed by ATP addition by Fluo-4 AM dye-based fluorescence assay; format: cell-based
T1 sequence (Q99572 whole entry): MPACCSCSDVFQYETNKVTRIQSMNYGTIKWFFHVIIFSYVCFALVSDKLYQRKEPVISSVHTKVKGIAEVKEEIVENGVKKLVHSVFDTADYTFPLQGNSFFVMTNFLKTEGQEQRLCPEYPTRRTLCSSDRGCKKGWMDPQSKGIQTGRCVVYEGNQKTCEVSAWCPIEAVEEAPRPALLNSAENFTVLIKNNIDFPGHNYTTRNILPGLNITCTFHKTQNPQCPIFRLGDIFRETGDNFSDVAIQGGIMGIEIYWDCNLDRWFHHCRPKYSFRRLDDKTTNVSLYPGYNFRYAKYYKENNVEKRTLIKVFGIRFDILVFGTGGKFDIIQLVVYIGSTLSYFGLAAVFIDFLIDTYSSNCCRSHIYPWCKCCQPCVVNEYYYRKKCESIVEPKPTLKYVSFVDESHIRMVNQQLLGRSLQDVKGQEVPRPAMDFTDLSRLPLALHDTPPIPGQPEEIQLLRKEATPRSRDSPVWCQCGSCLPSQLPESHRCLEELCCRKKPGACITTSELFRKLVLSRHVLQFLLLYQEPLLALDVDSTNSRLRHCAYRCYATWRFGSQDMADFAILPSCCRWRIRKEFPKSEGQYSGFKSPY

P2X purinoceptor 4 [1] = molecular target: T2, P2X purinoceptor 4 (Homo sapiens, UniProt Q99571); assay: Antagonist activity at human P2X4 receptor expressed in human 1321N1 cells assessed as inhibition of ATP-induced cytosolic calcium influx preincubated for 30 mins followed by ATP addition by Fluo-4 AM dye-based fluorescence assay; format: cell-based
T2 sequence (Q99571 whole entry): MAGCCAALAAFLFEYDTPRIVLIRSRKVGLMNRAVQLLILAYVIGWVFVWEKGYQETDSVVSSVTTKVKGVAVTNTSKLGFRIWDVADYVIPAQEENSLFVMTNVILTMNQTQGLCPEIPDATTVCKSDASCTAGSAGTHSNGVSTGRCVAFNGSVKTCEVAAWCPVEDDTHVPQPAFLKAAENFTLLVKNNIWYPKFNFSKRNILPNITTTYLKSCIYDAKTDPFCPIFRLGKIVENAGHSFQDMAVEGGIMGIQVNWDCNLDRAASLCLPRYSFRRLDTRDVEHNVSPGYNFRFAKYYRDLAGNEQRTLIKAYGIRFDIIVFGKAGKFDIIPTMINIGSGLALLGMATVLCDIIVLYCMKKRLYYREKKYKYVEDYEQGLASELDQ
In short: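 Human P2X4 stably transfected into 1321N1 astrocytoma cells. Inhibition of ATP-induced calcium influx measured as in earlier work. Compounds were first screened at a single high concentration, chosen according to their solubility.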

P2X purinoceptor 3 = molecular target: T3, P2X purinoceptor 3 (Homo sapiens, UniProt P56373); assay: Antagonist activity at human P2X3 receptor expressed in human 1321N1 cells assessed as inhibition of ATP-induced cytosolic calcium influx preincubated for 30 mins followed by ATP addition by Fluo-4 AM dye-based fluorescence assay; format: cell-based
T3 sequence (P56373 whole entry): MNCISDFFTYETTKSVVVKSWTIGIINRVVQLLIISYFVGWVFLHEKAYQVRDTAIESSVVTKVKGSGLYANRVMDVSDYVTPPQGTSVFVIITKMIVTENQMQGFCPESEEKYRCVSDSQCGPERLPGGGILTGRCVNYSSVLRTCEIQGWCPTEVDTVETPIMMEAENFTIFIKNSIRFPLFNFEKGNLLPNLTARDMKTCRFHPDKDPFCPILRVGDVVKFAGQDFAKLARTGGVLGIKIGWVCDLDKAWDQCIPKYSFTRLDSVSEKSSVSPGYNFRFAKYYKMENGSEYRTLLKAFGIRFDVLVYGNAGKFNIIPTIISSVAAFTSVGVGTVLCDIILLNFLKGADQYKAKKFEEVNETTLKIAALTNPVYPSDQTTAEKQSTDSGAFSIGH

[2] = molecular target: T4, P2X purinoceptor 2 (Homo sapiens) (UniProt Q9UBL9); assay: Antagonist activity at human P2X2 receptor expressed in human 1321N1 cells assessed as inhibition of ATP-induced cytosolic calcium influx at 100 uM preincubated for 30 mins followed by ATP addition by Fluo-4 AM dye-based fluorescence assay; format: cell-based
T4 sequence (whole entry): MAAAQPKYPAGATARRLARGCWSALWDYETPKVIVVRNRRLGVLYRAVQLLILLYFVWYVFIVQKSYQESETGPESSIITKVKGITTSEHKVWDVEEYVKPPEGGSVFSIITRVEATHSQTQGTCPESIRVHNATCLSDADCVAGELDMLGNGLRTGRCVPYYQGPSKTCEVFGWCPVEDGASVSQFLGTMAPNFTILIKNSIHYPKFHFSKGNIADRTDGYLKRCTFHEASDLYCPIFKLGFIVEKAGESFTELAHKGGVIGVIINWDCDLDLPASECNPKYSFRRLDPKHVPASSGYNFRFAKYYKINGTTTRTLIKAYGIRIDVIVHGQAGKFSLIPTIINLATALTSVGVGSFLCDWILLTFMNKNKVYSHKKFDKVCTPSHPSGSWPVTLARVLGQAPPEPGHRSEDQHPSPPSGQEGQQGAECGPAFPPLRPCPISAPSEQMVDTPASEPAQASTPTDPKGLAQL

P2X purinoceptor 4 [3] = molecular target: T5, P2X purinoceptor 4 (Mus musculus, UniProt Q9JJX6); assay: Antagonist activity at mouse P2X4 receptor assessed as inhibition of ATP-induced cytosolic calcium influx preincubated for 30 mins followed by ATP addition by Fluo-4 AM dye-based fluorescence assay
T5 sequence (Q9JJX6 whole entry): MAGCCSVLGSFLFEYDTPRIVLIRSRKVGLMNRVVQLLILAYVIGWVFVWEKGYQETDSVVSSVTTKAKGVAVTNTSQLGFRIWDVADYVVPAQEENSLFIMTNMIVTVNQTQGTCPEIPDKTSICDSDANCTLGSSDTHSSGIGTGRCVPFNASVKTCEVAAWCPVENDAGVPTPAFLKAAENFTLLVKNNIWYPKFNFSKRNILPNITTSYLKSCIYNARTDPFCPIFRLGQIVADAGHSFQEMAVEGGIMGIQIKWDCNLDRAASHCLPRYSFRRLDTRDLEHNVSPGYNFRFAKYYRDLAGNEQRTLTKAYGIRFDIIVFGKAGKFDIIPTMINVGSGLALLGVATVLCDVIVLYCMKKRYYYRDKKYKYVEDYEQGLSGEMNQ

Row | Structure (SMILES) | IC50 (P2X purinoceptor 7) | IC50 (P2X purinoceptor 4 [1]) | IC50 (P2X purinoceptor 3) | inhibition [2] | IC50 (P2X purinoceptor 4 [3])
1 | CCCN(CCC)C(=O)N1c2ccccc2C=Cc2ccccc21 | > 100 µM | 7.78 µM | 15.2 µM | -2% | > 100 µM
2 | O=C(NC1CCCCC1)N1c2ccccc2C=Cc2ccccc21 | 40.8 µM | 33.8 µM | 28 µM | 11% | 98.4 µM
3 | CCN(CC)C(=O)N1c2ccccc2C=Cc2ccccc21 | 69.8 µM | 11.4 µM | 14.2 µM | 1% | > 100 µM
4 | CC(C)N(C(=O)N1c2ccccc2C=Cc2ccccc21)C(C)C | 95.2 µM | 3.44 µM | 7.18 µM | 8% | 14.9 µM
5 | O=C(N1CCCCC1)N1c2ccccc2C=Cc2ccccc21 | > 100 µM | 13.7 µM | 7.98 µM | 4% | 102 µM
6 | O=C(N1CCCC1)N1c2ccccc2C=Cc2ccccc21 | > 100 µM | 34.1 µM | 29.8 µM | 6% | 123 µM
